Converted amounts (≈) assume the structure as drawn.
Legend:
Eggerthella lenta = experiment: Antimicrobial activity against Eubacterium lentum assessed as percent resistant isolates after 48 hrs by agar dilution method; assay type: functional
How it was run: (§1)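 CLSI agar dilution on recent Korean clinical anaerobe isolates. Inoculum 10^5 CFU per spot by replicator. Plates incubated in an anaerobic chamber at 37°C for 48 h. For piperacillin plus tazobactam, tazobactam was held constant at 4 μg/ml. Resistance and susceptibility rates derived from MICs.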

Phocaeicola vulgatus = experiment: Antimicrobial activity against Bacteroides vulgatus assessed as percent susceptible isolates after 48 hrs by agar dilution method; assay type: functional
Bacteroides ovatus [1] = experiment: Antimicrobial activity against Bacteroides ovatus assessed as percent resistant isolates after 48 hrs by agar dilution method; assay type: functional; how it was run: as §1
Anaerococcus prevotii [2] = experiment: Antimicrobial activity against Anaerococcus prevotii assessed as percent resistant isolates after 48 hrs by agar dilution method; assay type: functional; how it was run: as §1
[3] = system: Bacteroides thetaiotaomicron; experiment: Antimicrobial activity against Bacteroides thetaiotaomicron after 48 hrs by agar dilution method; assay type: functional
How it was run: (§2)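 MICs on clinical anaerobe isolates by the CLSI agar dilution method. Inoculum of 10^5 CFU applied with a Steers replicator. Plates incubated 48 h at 37°C in an anaerobic chamber.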

Actinomyces naeslundii [4] = experiment: Antimicrobial activity against Actinomyces naeslundii after 48 hrs by agar dilution method; assay type: functional; how it was run: as §2
Prevotella bivia [5] = experiment: Antimicrobial activity against Prevotella bivia after 48 hrs by agar dilution method; assay type: functional
How it was run: (§3)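 CLSI agar dilution (M11-A7); inoculum 10^5 CFU applied by replicator; plates incubated anaerobically 48 h at 37°C. For piperacillin-tazobactam, tazobactam held constant at 4 μg/ml.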

Fusobacterium varium = experiment: Antimicrobial activity against Fusobacterium varium after 48 hrs by agar dilution method; assay type: functional; how it was run: as §3
Fusobacterium mortiferum = experiment: Antimicrobial activity against Fusobacterium mortiferum after 48 hrs by agar dilution method; assay type: functional; how it was run: as §3
Bacteroides fragilis [6] = experiment: Antimicrobial activity against Bacteroides fragilis assessed as percent susceptible isolates after 48 hrs by agar dilution method; assay type: functional
Clostridioides difficile [7] = experiment: Antimicrobial activity against Clostridium difficile assessed as percent resistant isolates after 48 hrs by agar dilution method; assay type: functional
Hoylesella oralis [8] = experiment: Antimicrobial activity against Prevotella oralis assessed as percent resistant isolates after 48 hrs by agar dilution method; assay type: functional; how it was run: as §1
Prevotella bivia [9] = experiment: Antimicrobial activity against Prevotella bivia assessed as percent susceptible isolates after 48 hrs by agar dilution method; assay type: functional; how it was run: as §3
Parvimonas micra = experiment: Antimicrobial activity against Peptostreptococcus micros assessed as percent susceptible isolates after 48 hrs by agar dilution method; assay type: functional; how it was run: as §1
Prevotella buccae [10] = experiment: Antimicrobial activity against Prevotella buccae assessed as percent susceptible isolates after 48 hrs by agar dilution method; assay type: functional, Segatella buccae; how it was run: as §3
Schaalia meyeri [11] = experiment: Antimicrobial activity against Actinomyces meyeri assessed as percent resistant isolates after 48 hrs by agar dilution method; assay type: functional; how it was run: as §1
Actinomyces naeslundii [12] = experiment: Antimicrobial activity against Actinomyces naeslundii assessed as percent resistant isolates after 48 hrs by agar dilution method; assay type: functional; how it was run: as §1
Prevotella intermedia [13] = experiment: Antimicrobial activity against Prevotella intermedia assessed as percent resistant isolates after 48 hrs by agar dilution method; assay type: functional; how it was run: as §1
Bacteroides caccae [14] = experiment: Antimicrobial activity against Bacteroides caccae assessed as percent susceptible isolates after 48 hrs by agar dilution method; assay type: functional
[15] = system: Bifidobacterium adolescentis; experiment: Antimicrobial activity against Bifidobacterium adolescentis assessed as percent susceptible isolates after 48 hrs by agar dilution method; assay type: functional
Fusobacterium nucleatum = experiment: Antimicrobial activity against Fusobacterium nucleatum after 48 hrs by agar dilution method; assay type: functional; how it was run: as §3
Schaalia meyeri [16] = experiment: Antimicrobial activity against Actinomyces meyeri assessed as percent susceptible isolates after 48 hrs by agar dilution method; assay type: functional
Finegoldia magna [17] = experiment: Antimicrobial activity against Finegoldia magna after 48 hrs by agar dilution method; assay type: functional; how it was run: as §3
Anaerococcus prevotii [18] = experiment: Antimicrobial activity against Anaerococcus prevotii after 48 hrs by agar dilution method; assay type: functional; how it was run: as §2
Bacteroides caccae [19] = experiment: Antimicrobial activity against Bacteroides caccae assessed as percent resistant isolates after 48 hrs by agar dilution method; assay type: functional; how it was run: as §1
Prevotella bivia [20] = experiment: Antimicrobial activity against Prevotella bivia assessed as percent resistant isolates after 48 hrs by agar dilution method; assay type: functional; how it was run: as §1
Eubacterium sp. = experiment: Antimicrobial activity against Eubacterium sp. after 48 hrs by agar dilution method; assay type: functional; how it was run: as §3
[21] = system: Parabacteroides distasonis; experiment: Antimicrobial activity against Bacteroides distasonis assessed as percent susceptible isolates after 48 hrs by agar dilution method; assay type: functional
[22] = system: Bifidobacterium adolescentis; experiment: Antimicrobial activity against Bifidobacterium adolescentis assessed as percent resistant isolates after 48 hrs by agar dilution method; assay type: functional; how it was run: as §1
[23] = system: Peptoniphilus asaccharolyticus; experiment: Antimicrobial activity against Peptoniphilus asaccharolyticus after 48 hrs by agar dilution method; assay type: functional; how it was run: as §3
[24] = system: Peptoniphilus asaccharolyticus; experiment: Antimicrobial activity against Peptoniphilus asaccharolyticus assessed as percent susceptible isolates after 48 hrs by agar dilution method; assay type: functional; how it was run: as §3
Bacteroides fragilis [25] = experiment: Antimicrobial activity against Bacteroides fragilis assessed as percent resistant isolates after 48 hrs by agar dilution method; assay type: functional; how it was run: as §1
Bacteroides caccae [26] = experiment: Antimicrobial activity against Bacteroides caccae after 48 hrs by agar dilution method; assay type: functional; how it was run: as §2
[27] = system: Bacteroides thetaiotaomicron; experiment: Antimicrobial activity against Bacteroides thetaiotaomicron assessed as percent resistant isolates after 48 hrs by agar dilution method; assay type: functional; how it was run: as §1
Finegoldia magna [28] = experiment: Antimicrobial activity against Finegoldia magna assessed as percent resistant isolates after 48 hrs by agar dilution method; assay type: functional; how it was run: as §1
Clostridioides difficile [29] = experiment: Antimicrobial activity against Clostridium difficile assessed as percent susceptible isolates after 48 hrs by agar dilution method; assay type: functional
Schaalia odontolytica = experiment: Antimicrobial activity against Actinomyces odontolyticus assessed as percent susceptible isolates after 48 hrs by agar dilution method; assay type: functional
Prevotella intermedia [30] = experiment: Antimicrobial activity against Prevotella intermedia assessed as percent susceptible isolates after 48 hrs by agar dilution method; assay type: functional; how it was run: as §3
Bacteroides ovatus [31] = experiment: Antimicrobial activity against Bacteroides ovatus assessed as percent susceptible isolates after 48 hrs by agar dilution method; assay type: functional
Finegoldia magna [32] = experiment: Antimicrobial activity against Finegoldia magna assessed as percent susceptible isolates after 48 hrs by agar dilution method; assay type: functional; how it was run: as §3
Clostridioides difficile [33] = experiment: Antimicrobial activity against Clostridium difficile after 48 hrs by agar dilution method; assay type: functional
[34] = system: Peptoniphilus asaccharolyticus; experiment: Antimicrobial activity against Peptoniphilus asaccharolyticus assessed as percent resistant isolates after 48 hrs by agar dilution method; assay type: functional; how it was run: as §1
Schaalia meyeri [35] = experiment: Antimicrobial activity against Actinomyces meyeri after 48 hrs by agar dilution method; assay type: functional; how it was run: as §2
Bifidobacterium sp. = experiment: Antimicrobial activity against Bifidobacterium sp. assessed as percent resistant isolates after 48 hrs by agar dilution method; assay type: functional; how it was run: as §1
Actinomyces naeslundii [36] = experiment: Antimicrobial activity against Actinomyces naeslundii assessed as percent susceptible isolates after 48 hrs by agar dilution method; assay type: functional
Prevotella buccae [37] = experiment: Antimicrobial activity against Prevotella buccae after 48 hrs by agar dilution method; assay type: functional; conditions: Segatella buccae; how it was run: as §3
Bacteroides fragilis [38] = experiment: Antimicrobial activity against Bacteroides fragilis after 48 hrs by agar dilution method; assay type: functional; how it was run: as §2
[39] = system: Peptostreptococcus anaerobius; experiment: Antimicrobial activity against Peptostreptococcus anaerobius assessed as percent susceptible isolates after 48 hrs by agar dilution method; assay type: functional; how it was run: as §1
Hoylesella oralis [40] = experiment: Antimicrobial activity against Prevotella oralis after 48 hrs by agar dilution method; assay type: functional; how it was run: as §3
[41] = system: Bifidobacterium adolescentis; experiment: Antimicrobial activity against Bifidobacterium adolescentis after 48 hrs by agar dilution method; assay type: functional; how it was run: as §2

## CO[C@@]1(NC(=O)Cc2cccs2)C(=O)N2C(C(=O)O)=C(COC(N)=O)CS[C@@H]21 [CEFOXITIN]
Eggerthella lenta
  Activity: 0%
Phocaeicola vulgatus
  Activity: 25%
Bacteroides ovatus [1]
  Activity: 7%
Anaerococcus prevotii [2]
  Activity: 0%
[3]
  MIC50: 32 mg/L (≈ 74.9 µM)
  MIC90: 32 mg/L (≈ 74.9 µM)
Actinomyces naeslundii [4]
  MIC50: 2 mg/L (≈ 4.68 µM)
  MIC90: 16 mg/L (≈ 37.4 µM)
Prevotella bivia [5]
  MIC50: 1 mg/L (≈ 2.34 µM)
  MIC90: 32 mg/L (≈ 74.9 µM)
Fusobacterium varium
  MIC: 0.06 mg/L (≈ 0.14 µM)
Fusobacterium mortiferum
  MIC: 0.06 mg/L (≈ 0.14 µM)
Bacteroides fragilis [6]
  Activity: 79%
Clostridioides difficile [7]
  Activity: 100%
Hoylesella oralis [8]
  Activity: 0%
Prevotella bivia [9]
  Activity: 89%
Parvimonas micra
  Activity: 0%
Prevotella buccae [10]
  Activity: 89%
Schaalia meyeri [11]
  Activity: 0%
Actinomyces naeslundii [12]
  Activity: 0%
Prevotella intermedia [13]
  Activity: 0%
Bacteroides caccae [14]
  Activity: 25%
[15]
  Activity: 92%
Fusobacterium nucleatum
  MIC: 0.06 mg/L (≈ 0.14 µM)
Schaalia meyeri [16]
  Activity: 92%
Finegoldia magna [17]
  MIC50: 0.5 mg/L (≈ 1.17 µM)
  MIC90: 1 mg/L (≈ 2.34 µM)
Anaerococcus prevotii [18]
  MIC50: 0.5 mg/L (≈ 1.17 µM)
  MIC90: 1 mg/L (≈ 2.34 µM)
Bacteroides caccae [19]
  Activity: 7%
Prevotella bivia [20]
  Activity: 0%
Eubacterium sp.
  MIC50: 2 mg/L (≈ 4.68 µM)
  MIC90: 16 mg/L (≈ 37.4 µM)
[21]
  Activity: 25%
[22]
  Activity: 0%
[23]
  MIC50: ≤ 0.06 mg/L
  MIC90: 0.5 mg/L (≈ 1.17 µM)
[24]
  Activity: 100%
Bacteroides fragilis [25]
  Activity: 5%
Bacteroides caccae [26]
  MIC50: 32 mg/L (≈ 74.9 µM)
  MIC90: 32 mg/L (≈ 74.9 µM)
[27]
  Activity: 7%
Finegoldia magna [28]
  Activity: 0%
Clostridioides difficile [29]
  Activity: 0%
Schaalia odontolytica
  Activity: 92%
Prevotella intermedia [30]
  Activity: 100%
Bacteroides ovatus [31]
  Activity: 25%
Finegoldia magna [32]
  Activity: 100%
Clostridioides difficile [33]
  MIC: 64 mg/L (≈ 150 µM)
  MIC50: 64 mg/L (≈ 150 µM)
  MIC90: > 128 mg/L
[34]
  Activity: 0%
Schaalia meyeri [35]
  MIC50: 2 mg/L (≈ 4.68 µM)
  MIC90: 16 mg/L (≈ 37.4 µM)
Bifidobacterium sp.
  Activity: 0%
Actinomyces naeslundii [36]
  Activity: 92%
Prevotella buccae [37]
  MIC50: 1 mg/L (≈ 2.34 µM)
  MIC90: 32 mg/L (≈ 74.9 µM)
Bacteroides fragilis [38]
  MIC50: 16 mg/L (≈ 37.4 µM)
  MIC90: 32 mg/L (≈ 74.9 µM)
[39]
  Activity: 100%
Hoylesella oralis [40]
  MIC50: 1 mg/L (≈ 2.34 µM)
  MIC90: 32 mg/L (≈ 74.9 µM)
[41]
  MIC50: 2 mg/L (≈ 4.68 µM)
  MIC90: 16 mg/L (≈ 37.4 µM)
